Paper PMC9447421 (FASEB BioAdvances, 2022)
Counter-ions that a name gives are not always drawn.

Assays:
[1] = system: canonical Gβγ‐PLC signaling pathway activated by T2Rs (T2R1); type: cell-based, Astyanax mexicanus; conditions: T2R1 cells; blocker 10 μM, 30 min pretreatment; brine shrimp 5 mg/ml
In short: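 HEK293T cells stably expressing FLAG-tagged fish T2R1, selected in hygromycin (200 μg/ml). Brine shrimp (300 mg ground food per 10 ml) and blockers prepared in assay buffer (1X HBSS, 20 mM HEPES). Cells loaded with Fluo-4 NW, 35 min at 37°C then 35 min at room temperature. Compounds added robotically on a FlexStation 3. Signal baseline-subtracted against parental HEK293T cells and reported as ΔRFU.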

hT2R4 [2] = conditions: human T2R4; cited from earlier work
hT2R1 = conditions: human T2R1; cited from earlier work
A. mexicanus T2R4 = target: T1, A. mexicanus T2R4 (Astyanax mexicanus, UniProt A0A3B1ICP8); assay: Calcium mobilization assay, HEK293T cells stably expressing T2R4; type: cell-based
T1 sequence (A0A3B1ICP8 2-338): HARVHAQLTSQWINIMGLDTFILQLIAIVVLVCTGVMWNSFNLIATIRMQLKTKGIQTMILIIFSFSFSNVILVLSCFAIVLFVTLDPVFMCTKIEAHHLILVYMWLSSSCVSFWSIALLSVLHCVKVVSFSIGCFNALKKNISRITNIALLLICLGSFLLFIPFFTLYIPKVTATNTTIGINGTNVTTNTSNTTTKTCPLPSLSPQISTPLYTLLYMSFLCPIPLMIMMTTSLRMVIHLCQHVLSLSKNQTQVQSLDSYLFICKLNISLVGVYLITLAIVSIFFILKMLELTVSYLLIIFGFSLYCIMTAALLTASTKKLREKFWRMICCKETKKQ

hT2R4 [3] = conditions: human T2R4; cited from earlier work; remark: listed apart in the source

COc1ccc2c(c1)CC[C@@H]1[C@@H]2CC[C@]2(C)[C@@H](NCCCCCCN3C(=O)C=CC3=O)CC[C@@H]12 [U73122]
Effect of pretreatment on brine shrimp-induced calcium mobilization [1]: significant decrease in calcium mobilization

C=C[C@H]1C[N@@]2CC[C@H]1C[C@H]2[C@H](O)c1ccnc2ccc(OC)cc12 [quinine, quinine hydrochloride]
Effect on hT2R4 expression (pharmacological chaperone) (hT2R4 [2]): acts intracellularly to enhance hT2R4 expression | Activation of hT2R1 (hT2R1): does not activate

COc1ccc2c(c1)[C@]13CCCC[C@@H]1[C@H](C2)N(C)CC3 [DXM, dextromethorphan]
EC50 (A. mexicanus T2R4): 1430 µM | Activation of hT2R4 (hT2R4 [3]): does not activate

COc1ccc2c(c1)CC[C@@H]1[C@@H]2CC[C@]2(C)[C@@H](NCCCCCCN3C(=O)CCC3=O)CC[C@@H]12 [U73343]
Effect of pretreatment on brine shrimp-induced calcium mobilization [1]: no significant differences

O=C1OC2(c3ccccc31)c1ccc(O)c(O)c1Oc1c2ccc(O)c1O [gallein, Gallein]
Effect of pretreatment on brine shrimp-induced calcium mobilization [1]: significant decrease in calcium mobilization
